Reference: ChEMBL document CHEMBL1155025, “Xanthones from the botanical dietary supplement mangosteen (Garcinia mangostana) with aromatase inhibitory activity” (J Nat Prod, 2008)

Legend:
Aromatase [1] = molecular target: T1, Aromatase (Homo sapiens, UniProt P11511); assay: Inhibition of aromatase in human placental microsomes; parameters: species or system Placenta
T1 sequence (P11511 whole entry): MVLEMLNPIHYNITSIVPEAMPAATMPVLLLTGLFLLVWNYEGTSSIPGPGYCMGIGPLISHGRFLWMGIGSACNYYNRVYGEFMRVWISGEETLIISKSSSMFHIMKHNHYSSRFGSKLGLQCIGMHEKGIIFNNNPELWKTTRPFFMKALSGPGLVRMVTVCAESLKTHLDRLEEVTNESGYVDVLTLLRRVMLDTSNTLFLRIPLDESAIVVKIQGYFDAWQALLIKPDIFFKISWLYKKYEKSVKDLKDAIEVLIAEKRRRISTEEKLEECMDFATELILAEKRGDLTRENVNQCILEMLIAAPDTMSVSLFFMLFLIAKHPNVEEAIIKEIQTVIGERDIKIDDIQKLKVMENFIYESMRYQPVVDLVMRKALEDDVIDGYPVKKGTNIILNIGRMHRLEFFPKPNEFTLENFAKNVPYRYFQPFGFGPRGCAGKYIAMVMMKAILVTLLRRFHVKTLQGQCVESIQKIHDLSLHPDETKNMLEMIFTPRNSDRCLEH
In short: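 Human term placental microsomes (50 µg, processed at 4 °C) incubated for 15 min at 37 °C with 100 nM [1β-3H]androstenedione in 0.1 M potassium phosphate pH 7.0, 5% propylene glycol, and NADPH-regenerating system. Quenched with CHCl3; 3H2O in aqueous layer counted by scintillation. IC50 derived from dose-response testing.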

Aromatase [2] = molecular target: T1, Aromatase; assay: Inhibition of aromatase in human placental microsomes at 20 ug/ml relative to control; parameters: species or system Placenta; scale not given: the % may be the effect or the level left
In short: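 Radiometric placental microsome assay with samples at 20 µg/mL in DMSO, in triplicate. 100 nM [1β-3H]androstenedione, pH 7.0 phosphate buffer, 5% propylene glycol, and NADPH-regenerating system. Reaction started with 50 µg microsomes, run 15 min at 37 °C, and stopped with CHCl3. 3H2O counted; percent control activity taken relative to DMSO.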

SK-BR-3 = assay: Cytotoxicity against human SKBR3 cells assessed as survival by MTT assay relative to control; type: functional
In short: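 MTT viability assay in SK-BR-3 human breast cancer cells that overexpress aromatase. Cells exposed to samples in DMSO, with DMSO as negative control. Six replicates. Read-out is percent cell survival relative to the DMSO control. IC50 obtained from a concentration–response curve.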

Aromatase [3] = molecular target: T1, Aromatase; assay: Inhibition of aromatase over-expressed in human SKBR3 cells at 50 uM relative to control; type: cell-based; parameters: scale not given: the % may be the effect or the level left; settings: SK-BR-3, human; read-out: Activity
In short: (§1)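 SK-BR-3 human breast cancer cells overexpressing aromatase, treated in triplicate. 0.1% DMSO serves as negative control. Tritiated water formation is read as pmol 3H2O/h per 10^6 live cells and expressed as percent control activity versus DMSO.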

Aromatase [4] = molecular target: T1, Aromatase; assay: Inhibition of aromatase over-expressed in human SKBR3 cells at 10 nM relative to control; type: cell-based; parameters: scale not given: the % may be the effect or the level left; settings: SK-BR-3, human; read-out: Activity; in short: as §1
Aromatase [5] = molecular target: T1, Aromatase; assay: Inhibition of aromatase over-expressed in human SKBR3 cells; type: cell-based, SK-BR-3
In short: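 SK-BR-3 human breast cancer cells overexpressing aromatase were treated in triplicate at various concentrations (screen at 50 µM), with 0.1% DMSO as negative control and 10 nM letrozole as positive control. Read-out was pmol 3H2O formed per hour per 10^6 live cells. Percent control activity was calculated versus DMSO.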

| Activity (Aromatase [2]) [%] | SMILES | IC50 (Aromatase [1]) [µM] | activity at 50 µM (Aromatase [3]) [%] | further results |
| --- | --- | --- | --- | --- |
| 55.1 | COc1c(CC=C(C)C)c(O)c2c(=O)c3c(O)ccc(O)c3oc2c1CC=C(C)C | – | – | – |
| 82.6 | CC(C)=CCc1c(O)c(CC=C(C)C)c2oc3c(O)cccc3c(=O)c2c1O [8-DEOXYGARTANIN] | – | – | – |
| 57.8 | COc1c(CC=C(C)C)c(O)c2c(=O)c3cccc(O)c3oc2c1CC=C(C)C [CUDRAXANTHONE G] | – | – | – |
| 78.8 | CC(C)=CCC/C(C)=C/Cc1c(O)cc2oc3c(O)cccc3c(=O)c2c1O [MANGOSTINONE] | – | – | – |
| 80.8 | CC(C)=CCC/C(C)=C/Cc1c(O)cc2oc3c(O)ccc(O)c3c(=O)c2c1O [SMEATHXANTHONE A] | – | – | – |
| 74.7 | CC(C)=CCc1c(O)cc2oc3c(CC=C(C)C)c(O)c4c(c3c(=O)c2c1O)C=CC(C)(C)O4 [TOVOPHYLLINE A] | – | – | – |
| 75.9 | CC(C)=CCc1c(O)c(CC=C(C)C)c2oc3c(O)ccc(O)c3c(=O)c2c1O [GARTANIN] | – | – | – |
| 52.6 | COc1c(O)cc2oc3cc(O)c4c(c3c(=O)c2c1CC=C(C)C)OC(C)(C)CC4 | – | – | – |

The next lines start with the molecule.

| SMILES | Activity (Aromatase [2]) [%] | IC50 (Aromatase [1]) [µM] | activity at 50 µM (Aromatase [3]) [%] | further results |
| --- | --- | --- | --- | --- |
| COc1c(O)cc2oc3cc(O)c(CC=C(C)C)c(O)c3c(=O)c2c1CCC(C)(C)O [GARCINONE D] | 10 | 5.2 | 50.7 | Survival (SK-BR-3): 89.4% |
| CC(C)=CCc1c(O)cc2oc3c(CC=C(C)C)c(O)c(O)c(CC=C(C)C)c3c(=O)c2c1O [GARCINONE E] | 23.9 | 25.1 | 32.3 | Survival (SK-BR-3): 52.3% |
| COc1c(O)cc2oc3cc(O)c(CC=C(C)C)c(O)c3c(=O)c2c1CC=C(C)C [MANGOSTIN] | 22.2 | 20.7 | 59.4 | Survival (SK-BR-3): 18.4% |
| N#Cc1ccc(C(c2ccc(C#N)cc2)n2cncn2)cc1 [LETROZOLE] | – | – | – | activity at 0.01 µM (Aromatase [4]): 7.4% |
| CC(C)=CCc1c(O)cc2oc3cc(O)c(O)c(CC=C(C)C)c3c(=O)c2c1O | 4.7 | 6.9 | -0.5 | IC50 (Aromatase [5]): 4.97 µM |
